Bioassay records: PubChem, several laboratories
HDAC3 inhib – inhibitors of human histone deacetylase 3 | recombinant HDAC3, fluorogenic peptide/trypsin coupled, fluorescence | AID 2718 | 0.15% of 320,000 active | inhibition, % at 8.3 µM | O15379; in the data active = inhibition above about 26%, passing the limit was not always enough; inconclusive = no clear call, values can overlap the other calls
Target sequence (O15379 whole entry, looked up): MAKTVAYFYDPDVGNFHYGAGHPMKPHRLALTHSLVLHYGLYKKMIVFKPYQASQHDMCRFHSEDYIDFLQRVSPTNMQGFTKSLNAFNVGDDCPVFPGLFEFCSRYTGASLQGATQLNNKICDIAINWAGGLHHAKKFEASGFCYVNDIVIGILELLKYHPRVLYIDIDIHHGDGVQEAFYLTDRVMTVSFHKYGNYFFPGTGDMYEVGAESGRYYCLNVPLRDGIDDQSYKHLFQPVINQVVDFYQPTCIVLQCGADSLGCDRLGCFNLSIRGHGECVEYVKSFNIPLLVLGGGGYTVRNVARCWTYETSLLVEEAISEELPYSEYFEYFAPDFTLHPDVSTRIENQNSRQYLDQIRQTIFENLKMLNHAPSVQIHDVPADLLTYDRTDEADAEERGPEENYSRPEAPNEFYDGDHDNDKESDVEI
ALR H2O2 inh – human ALR oxidase inhibition via reduced H2O2; P55789; purified ALR, DTT oxidation, H2O2 HRP-luminol luminescence; inhibition, % (no concentration beside the values); 3.8% of 290,000 active;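 active = mean replicate inhibition above about 79%, with every replicate also reaching it, limit read from the data; inconclusive = only one of the two criteria met; inactive = mean below limit and not every replicate reaching it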
Target sequence (P55789 whole entry, looked up): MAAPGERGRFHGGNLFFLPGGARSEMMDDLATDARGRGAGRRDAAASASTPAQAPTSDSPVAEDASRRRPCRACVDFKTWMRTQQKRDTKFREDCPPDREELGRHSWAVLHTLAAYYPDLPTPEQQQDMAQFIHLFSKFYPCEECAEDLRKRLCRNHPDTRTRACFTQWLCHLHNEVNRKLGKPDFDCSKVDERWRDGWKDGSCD
FAS TE block – blocks the thioesterase domain of human fatty acid synthase | P49327 | recombinant FAS-TE, OMFH fluorogenic substrate, fluorescence endpoint | inhibition, % at 15 µM | 0.67% of 360,000 active | AID 602261;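 active = compounds whose normalised, plate-corrected inhibition of enzyme fluorescence in the single-dose primary screen is 50% or more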
PfM18AAP inh – blocks P. falciparum M18 aspartyl aminopeptidase. recombinant PfM18AAP, H-Glu-NHMec fluorogenic cleavage. inhibition, % at 7.35 µM. 1.2% of 290,000 active. AID 1822;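 active = inhibition above the campaign mean inhibition over all tested compounds plus 3 SD, cut at about 28% in these data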
Rtt109 Vps75 – C. albicans Rtt109 histone acetyltransferase inhibition; purified Rtt109/Vps75, ThioGlo CoA-SH fluorescence, 4 h; inhibition, % at 34.9 µM; 0.16% of 330,000 active;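 active = inhibition of at least 50% in every replicate; inconclusive = best replicate reaches 50% inhibition but some replicates fall short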
UCH37 inh – blocks the human deubiquitinase UCH37. Q9Y5K5. purified proteasome/UCH37, Ub-AMC cleavage fluorescence. inhibition, % (no concentration beside the values). 0.33% of 330,000 active. AID 588478;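 active = mean inhibition over replicate wells above about 20%, limit read from the data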
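Signal – fluorescence, ex 355 nm, em 460 nm · System – Proteasome-bound UCH37 · Input – 0.15 nM proteasome as dispensed · Timing – 30 min preincubation with enzyme, 25 min cleavage at room temperature · Read-out basis – percent inhibition of cleavage signal versus uninhibited and no-proteasome wells · Medium – Tris-HCl pH 7.4 with ATP-MgCl2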
Hits are given with their value; . = inactive; ? = inconclusive; / = no result given. Only some compounds are listed: those with a hit (about 4.6% of all), similar ones and a draw of the others.

SMILES	HDAC3 inhib	ALR H2O2 inh	FAS TE block	PfM18AAP inh	Rtt109 Vps75	UCH37 inh
COC(=O)c1cnc(NNS(=O)(=O)c2ccc(Cl)cc2)nc1C(F)(F)F	.	.	.	29	.	.
O=C1CC(c2ccccc2)Cc2nc3ncnn3cc21 (centres undefined)	.	.	.	28	.	.
O=C(CSCc1cccc(Br)c1)NN=Cc1ccc2c(c1)OCO2	/	/	/	/	/	.
Cc1ccc(SCCC(=O)NN=Cc2ccccc2O)cc1	/	/	/	/	/	.
Nc1nc(-c2ccc(-c3ccccc3)cc2)cs1	.	99	.	.	.	.
O=C(c1cc(Cl)ccc1F)N1CCCC(Nc2ccc3c(c2)OCCO3)C1 (centres undefined)	.	97	.	.	.	.
COc1cc(C2NC(=O)C(C#N)=C(Nc3cccc(C)c3)S2)ccc1O (centres undefined)	.	/	.	.	147	.
Cc1ccc(S(=O)(=O)Cc2ccc(C(=O)N3CCN(c4ccccn4)CC3)o2)cc1	.	97	.	.	.	/
CCOC(=O)Cc1cc(=O)n(-c2nc3ccccc3s2)[nH]1	.	98	.	.	.	.
COc1ccc(NC(=O)CSc2nnc(C3CCCCC3)n2N)c(OC)c1	.	.	.	.	.	.
CC1=CC2=NC(=O)/C(=C\c3cc(C)n(-c4ccccc4F)c3C)C(=N)N2O1	.	.	.	.	.	.
CON=CCC(=O)Nc1ccc(F)cc1F	/	/	/	/	/	.
COc1ccc(OC)c(-c2csc(NC(=O)CSc3ccc([N+](=O)[O-])cc3)n2)c1	.	.	.	.	/	33
Cc1ccc(NC(=O)Nc2cccs2)nc1	.	98	.	.	.	.
O=C1N=C(N2C=CC(=C3C=CNC=C3)C=C2)/C(=C/N=NC(=O)c2ccccc2O)S1	.	/	.	28.9	.	/
Cc1ccc(-n2c(-c3cccnc3)n[nH]c2=S)c(C)c1	?	84	.	.	/	.
Cc1ccc(NN=C2COC(C)(C)CC2=O)cc1	/	/	/	/	/	.
COc1cc(/C=C2\SC(=S)N(NC(C)=O)C2=O)ccc1OC(=O)c1ccco1	27	98	.	/	.	/
COc1ccc(C(=O)NC(=S)NNC(=O)[C@H]2C[C@@H]2c2ccccc2)cc1OC	.	.	.	.	.	.
CCOC(=O)CCC(C)=NN=C1SC(CC(=O)O)C(=O)N1c1ccccc1 (centres undefined)	/	/	/	/	/	.
O=Cc1c(Sc2ccccn2)nc2ccccn2c1=O	.	97	.	.	.	.
CC(=O)c1cccc(NC(=O)Nc2cccs2)c1	.	96	.	.	.	.
COC(=O)c1c(NC(=O)CCC(=O)O)sc2c1CCCCC2	.	/	.	.	.	.
CCC(CC)c1nnc(NC(=O)COc2ccc3c(c2)OCO3)s1	.	.	.	30	.	.
Cn1c(=O)c(C(=O)CCl)c(N)n(CC2CC2)c1=O	.	.	.	.	.	.
SMILES	HDAC3 inhib	ALR H2O2 inh	FAS TE block	PfM18AAP inh	Rtt109 Vps75	UCH37 inh
COc1cc(C=NN2CCN(Cc3ccccc3)CC2)cc(OC)c1OC(C)=O	/	/	/	/	/	.
Cc1sc2nc(CSC(C)C(=O)Nc3ccccn3)[nH]c(=O)c2c1C (centres undefined)	.	.	.	/	.	.
CC(=O)N(/N=C1\Sc2ccccc2C1=O)c1ccc(C)cc1C	.	.	.	.	.	/
CCCOc1ccc(-c2c(C(=O)NN=Cc3cccs3)nnn2-c2nonc2N)cc1	/	/	/	/	/	.
Cc1noc(NS(=O)(=O)c2ccc(NC(=O)c3oc4ccc(Cl)cc4c3C)cc2)c1C	.	98.2	.	.	.	.
CC(C)Cn1c(SCc2nnc(-c3cccs3)o2)nc(O)cc1=O	.	98	.	.	.	.
CC(C)Cn1c(N)c(C(=O)CCl)c(=O)n(C)c1=O	?	98.2	.	.	.	.
CC(=NNC(=O)c1nc2ccccn2c1C)c1cc2ccccc2o1	/	/	/	/	/	.
COc1ccc([C@H]2CC(=O)C=C(c3ccc(Cl)c(C(F)(F)F)c3)C2)cc1OC	.	.	.	/	.	.
COc1ccccc1OCC(=O)N1CCCC(Nc2ccc(C)c(C)c2)C1 (centres undefined)	.	98	.	.	.	.
O=C(O)CSc1nnc(-c2ccncc2)n1-c1ccc(Cl)cc1	.	.	.	.	.	.
Cc1cc(C)c(S(=O)(=O)Nc2ccc(O)cc2)cc1C	.	99	.	.	.	.
Nc1cc(OC(=O)c2ccc(F)cc2)nn1S(=O)(=O)c1ccc(F)cc1	60	.	.	.	.	.
CC(C)(C)c1nnc(NN=Cc2ccccc2O)n(N)c1=O	/	/	/	/	/	.
Cn1c(Cl)c(C=NOC(=O)c2cccc(Cl)c2)c2ccccc21	/	/	/	/	/	.
CCN(CC(=O)NCc1ccc(F)cc1)C(=O)/C=C/c1cccs1	.	.	.	.	.	.
Cc1ccc(NC2c3ncccc3C(=O)N2Cc2cccs2)cc1C (centres undefined)	.	.	.	.	.	.
CCNc1nc(NCC)nc(N(C)N)n1	.	84	.	.	.	.
S=c1nc(-c2ccccc2Cl)n(Cc2cccnc2)c2c1CCCC2	.	99.5	.	.	.	.
Cc1ccc(-n2c(-c3ccc(Cl)cc3)n[nH]c2=S)c(C)c1	.	87	.	.	.	.
COC(=O)c1ccccc1NC(=S)NC(=O)c1ccccc1	.	98.2	.	.	.	.
N=C1/C(=C\c2ccc(OC(=O)c3ccc(F)cc3)cc2)C(=O)N=C2SC(N3CCOCC3)=NN12	.	95.3	.	.	.	.
Cc1nnsc1C(=O)N1CCCC(Nc2ccc(C(C)C)cc2)C1 (centres undefined)	.	.	.	.	.	.
CCOC(=O)CSC1=Nc2ccccc2C2=NC(CC(=O)NCc3ccccc3)C(=O)N12 (centres undefined)	?	98	.	.	.	.
CC(C)OCCCn1c(-c2ccco2)nc2nc3ccccc3nc21	.	98	.	.	.	.
SMILES	HDAC3 inhib	ALR H2O2 inh	FAS TE block	PfM18AAP inh	Rtt109 Vps75	UCH37 inh
O=C(O)c1ccc(-c2ccco2)n1Cc1ccccc1	.	99.4	.	.	.	.
CCc1nc(Nc2ccccc2O)c2oc3ccccc3c2n1	.	.	.	.	.	.
O=C1C2CC=CCC2C(=O)N1c1ncn[nH]1 (centres undefined)	.	.	.	.	.	.
CCN(CC)S(=O)(=O)c1ccc(NC(=O)CSc2ncnc3ccccc23)cc1	.	97.7	.	.	.	.
CCc1ccc(NC(=O)NNC(=O)c2cc3ccccc3cc2O)cc1	.	.	.	.	.	.
CC(CC(=O)NC1CCCCC1)=NNC(=O)c1ccccn1	/	/	/	/	/	.
CC(=O)Nc1ccc(NC(=O)C2CCN(C(=O)c3ccc([N+](=O)[O-])cc3)CC2)cc1	.	.	.	.	.	.
COc1cccc(C=NNC(=O)C(=O)NCc2cccnc2)c1O	/	/	/	/	/	.
N#C/C(=C\c1cccc(Cl)c1)C(=O)c1ccccc1	.	95.7	.	.	.	/
